Source: PubChem
PRMT1 inh – PRMT1 methyltransferase inhibitors, primary screen, biochemical, fluorescence polarization. Protein arginine N-methyltransferase 1 (Homo sapiens), Q99873. recombinant PRMT1, activity-based probe fluorescence polarization. inhibition, % at 2.79 µM. 370,000 compounds, 1.3% hits. AID 652257, 2013;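 active = inhibition above about 21% made by adding two undisclosed values, limit read from the data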
Target sequence (Q99873 whole entry, looked up): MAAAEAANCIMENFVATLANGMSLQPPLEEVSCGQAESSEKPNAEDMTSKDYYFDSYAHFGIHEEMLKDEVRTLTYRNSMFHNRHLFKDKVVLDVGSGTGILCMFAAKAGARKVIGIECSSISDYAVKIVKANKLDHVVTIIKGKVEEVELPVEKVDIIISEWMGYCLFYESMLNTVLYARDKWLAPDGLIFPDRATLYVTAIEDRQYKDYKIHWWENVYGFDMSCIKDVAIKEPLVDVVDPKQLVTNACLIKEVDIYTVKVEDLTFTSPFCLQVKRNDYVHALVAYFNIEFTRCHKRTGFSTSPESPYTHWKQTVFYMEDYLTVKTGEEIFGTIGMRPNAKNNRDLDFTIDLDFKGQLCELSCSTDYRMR
HCV core dimer – inhibitors of HCV core protein dimerization, primary screen, biochemical, TR-FRET, high-throughput; AID 1899, 2009; TR-FRET GST/Flag-core106 dimerization, 1536-well; 300,000 compounds, 0.33% hits; inhibition, % at 5 µM;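 active = inhibition above the mean of all tested compounds plus 3 SD, set per screening campaign, cut at about 45% in these data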
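Assay system: Tagged HCV core106 pair (GST and Flag) | Buffer or medium: KF-containing HEPES buffer, pH 7.45, DTT, CHAPS, BSA | Also added: Eu donor and XL665 acceptor anti-tag antibodies | Dosing: One concentration, 5 µM, in 0.5% DMSO | Timing: 4 h at 22.5 °C | Technique: TR-FRET 671 and 617 nm emission | Repeats: Singlicate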
NS3 helicase inh – inhibitors of HCV NS3 helicase, primary screen, biochemical, Cy5 molecular beacon fluorescence; Hepatitis C virus NS3 helicase; NS3 helicase DNA unwinding; inhibition, % at 10.9 µM; 290,000 compounds, 0.56% hits;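 active = inhibition above the mean of all tested compounds plus 3 SD, set per campaign, cut at about 35% in these data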
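Measured by: Cy5 fluorescence, 0 and 60 min reads / Assay system: NS3 helicase fragment of HCV / Control set: low DMSO, high thioflavine S at 110 µM / Times: 1 h reaction at 25 °C, ATP-initiated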
APOBEC3G inh – APOBEC3G DNA deaminase inhibitors, primary screen, biochemical, fluorescence, single-stranded DNA substrate, uHTS; recombinant A3G, ssDNA deamination FAM/TAMRA fluorescence; inhibition, % at 20 µM; DNA dC->dU-editing enzyme APOBEC-3G (Homo sapiens), Q9HC16; 330,000 compounds, 0.28% hits;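 active = inhibition of at least 40% at 20 µM, with no more than 30% in the related APOBEC3A deaminase screen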
ABHD5-PLIN5 inh – ABHD5-PLIN5 interaction inhibitors, primary screen, cell lysate, split luciferase complementation, luminescence; AID 602281, 2012; Split G. princeps luciferase complementation, 4 h; 360,000 compounds, 0.78% hits; inhibition, % at 4 µM; Perilipin-5 (Homo sapiens) + 1-acylglycerol-3-phosphate O-acyltransferase ABHD5 (Homo …;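 active = inhibition above the mean inhibition across every tested compound plus 3 SD, cut at about 22% in these data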
A3A deaminase – APOBEC3A ssDNA deaminase inhibitors, primary screen, selectivity assay for APOBEC3G inhibitor project, biochemical, FAM/TAMRA oligo cleavage fluorescence. 330,000 compounds, 0.41% hits. recombinant A3A, FAM/TAMRA ssDNA deamination fluorescence. DNA dC->dU-editing enzyme APOBEC-3A (Homo sapiens), P31941. inhibition, % at 20 µM;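 active = at least 40% inhibition at 20 µM here, with at most 30% in a related deaminase screen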
Target sequence (P31941 whole entry, looked up): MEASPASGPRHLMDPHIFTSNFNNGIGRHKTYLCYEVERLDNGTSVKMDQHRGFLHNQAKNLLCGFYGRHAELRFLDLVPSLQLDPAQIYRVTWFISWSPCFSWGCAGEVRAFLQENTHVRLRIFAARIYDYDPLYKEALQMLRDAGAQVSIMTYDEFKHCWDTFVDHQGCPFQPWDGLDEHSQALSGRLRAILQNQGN
NS3 hel confirm – HCV NS3 helicase inhibitors, retest, confirmation, biochemical, Cy5 molecular beacon fluorescence, triplicate; shares compounds with NS3 helicase inh; NS3 helicase DNA unwinding; inhibition, % at 10.9 µM; 1,600 compounds, 31% hits; AID 1943, 2009;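 active = inhibition above the mean of all tested compounds plus 3 SD, cutoff set per campaign, cut at about 36% in these data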
FID counter trip – compounds displacing fluorescent DNA intercalator, artefact control for HCV NS3 helicase inhibitor project, biochemical, FID fluorescence, triplicate. shares compounds with NS3 helicase inh. DNA fluorescent intercalator displacement. inhibition, % at 7.9 µM. 1,600 compounds, 4% hits. AID 1945, 2009; in the data active = inhibition above about 37%;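 also: higher means more displacement of ethidium bromide from the DNA hairpin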
FID counter DR – compounds displacing fluorescent intercalator from DNA, dose response, counter-screen for HCV NS3 helicase inhibitor project, biochemical, fluorescence | shares compounds with NS3 helicase inh | fluorescent intercalator displacement from DNA | IC50, µM | 120 tested, under 10 active | AID 2172, 2009; call rule not given here
Of the large screens only hits and unclear results are named; the others gave an inactive call (follow-up assays come after a bar, where shown). The list is not random: actives were taken first. Their share in the collection is about 2.9%.

CC(C)N1CCSC1=S	none (no result: HCV core dimer, NS3 helicase inh, APOBEC3G inh, A3A deaminase)
CCOC(=O)Cc1csc(SCn2nnc3ccccc3c2=O)n1	none
COc1ccc(N(CC(=O)N/N=C/c2ccccc2OC)S(=O)(=O)c2ccccc2)cc1	none
COc1ccc(Cl)cc1S(=O)(=O)NC(C)c1cnn(-c2ccccn2)c1C (stereo not drawn)	none (no result: HCV core dimer, NS3 helicase inh, APOBEC3G inh, A3A deaminase)
C=CCN(CC#CC1=CCCCC1)Cc1ccccc1	none (no result: HCV core dimer, NS3 helicase inh, APOBEC3G inh, ABHD5-PLIN5 inh, A3A deaminase)
CCCCCNC(=O)[C@@H]1CSC2c3ccccc3C(=O)N21 (stereo partly drawn)	none
Nc1ccccc1/C=C/c1ccccc1N	none (no result: HCV core dimer, NS3 helicase inh, APOBEC3G inh, A3A deaminase)
C=CCOc1ccc(C2/C(=C(\O)c3ccc4c(c3)OCCO4)C(=O)C(=O)N2CCCN2CCOCC2)cc1 (stereo not drawn)	NS3 helicase inh 50 | NS3 hel confirm inactive | FID counter trip inactive
Cc1ccc(Cn2cc(CCC(=O)O)c3ccccc32)cc1	NS3 helicase inh 49 | NS3 hel confirm inactive | FID counter trip inactive
COc1cccc2c1NC(C(=O)O)C1CC=CC21 (stereo not drawn)	NS3 helicase inh 58 (no result: PRMT1 inh) | NS3 hel confirm 93 | FID counter trip inactive
O=C(CSc1nnc(-c2ccc(Cl)cc2)n1Cc1ccco1)Nc1cccc2ccccc12	none (no result: HCV core dimer, NS3 helicase inh, APOBEC3G inh, ABHD5-PLIN5 inh, A3A deaminase)
O=C1c2ccc([N+](=O)[O-])cc2NC(c2ccco2)N1/N=C/c1ccco1 (stereo not drawn)	NS3 helicase inh 42 | NS3 hel confirm inactive | FID counter trip inactive
N=C1/C(=C/c2coc3ccccc3c2=O)C(=O)N=C2SC(c3ccco3)=NN12	NS3 helicase inh 54 (no result: PRMT1 inh) | NS3 hel confirm 50 | FID counter trip 50
Clc1ccc(C2Nc3cccc4cccc(c34)N2)cc1	NS3 helicase inh 69 | NS3 hel confirm inactive | FID counter trip inactive
CC(C)C[C@@H](CO)NC(=O)CC[C@H](NC(=O)OC(C)(C)C)C(=O)N(Cc1ccccc1)Cc1ccccc1	none (no result: NS3 helicase inh)
C=CCOc1ccc(Br)cc1/C=C1\NC(=S)N(C(C)=O)C1=O	NS3 helicase inh 40 | NS3 hel confirm inactive | FID counter trip inactive
Cc1ccc(N2CC(C(=O)Nc3cccc(S(=O)(=O)N4CCOCC4)c3)CC2=O)cc1 (stereo not drawn)	none (no result: HCV core dimer, NS3 helicase inh, APOBEC3G inh, A3A deaminase)
COC(=O)c1ccccc1-c1ccc(/C=N/NC(=O)c2cc3ccccc3o2)o1	NS3 helicase inh 38 | NS3 hel confirm inactive | FID counter trip inactive
CCOC(=O)c1sc(=S)n(C)c1NC(=O)c1ccccc1	none
Cc1cc(-c2csc(NC(=O)c3ccc(C#N)cc3)n2)c(C)n1Cc1ccco1	PRMT1 inh 37, HCV core dimer 49, NS3 helicase inh 58 | NS3 hel confirm inactive | FID counter trip inactive
N#Cc1cc2c([nH]c1=O)CCCC2	none
Cc1ccc(C(=O)O)cc1-c1ccc(/C=C2\SC(=O)N(CC(=O)Nc3ccccc3)C2=O)o1	NS3 helicase inh 38 | NS3 hel confirm 78 | FID counter trip inactive | FID counter DR inactive
Cc1ccc2cc(C3CC(c4ccco4)=NN3C(=O)CCCC(=O)O)c(Cl)nc2c1 (stereo not drawn)	NS3 helicase inh 51 | NS3 hel confirm inactive | FID counter trip inactive
CCc1nnc(NS(=O)(=O)c2ccc(NC(=S)NC(=O)c3ccccc3)cc2)s1	NS3 helicase inh 45 | NS3 hel confirm 66 | FID counter trip inactive
Cc1nc([N+](=O)[O-])cn1CC(O)c1ccc(-c2ccccc2)cc1 (stereo not drawn)	NS3 helicase inh 45 | NS3 hel confirm inactive | FID counter trip inactive
O=C(NC1CCCCC1)NC1CCN(C(=S)NCc2ccco2)CC1	none
CCOC(=O)Cc1csc(NC(=O)c2sc3nc4c(C)cc(C)cc4cc3c2N)n1	NS3 helicase inh 38 | NS3 hel confirm inactive | FID counter trip inactive
C=CCOc1c(Br)cc(/C=C2/NC(=S)N(C(C)=O)C2=O)cc1OC	none
COc1ccc(-n2cccc2/C=C2\C(=N)N3N=C(c4ccco4)SC3=NC2=O)cc1	HCV core dimer 48, NS3 helicase inh 42 | NS3 hel confirm 71 | FID counter trip inactive | FID counter DR inactive
COc1cc(C=C(c2nc3ccccc3s2)c2nc3ccccc3s2)cc(OC)c1O	NS3 helicase inh 39 | NS3 hel confirm inactive | FID counter trip inactive
Cc1ccccc1-n1c(C)cc(/C=C2/C(=N)N3C(c4ccccc4)=CSC3=NC2=O)c1C	NS3 helicase inh 40 | NS3 hel confirm inactive | FID counter trip inactive
CN(C)c1ccc(N/C=C/C(=O)C(C)(C)C)cc1	NS3 helicase inh 48 | NS3 hel confirm inactive | FID counter trip inactive
Cc1cc2nc3ccc(=[N+](C)C)cc-3sc2cc1N	NS3 helicase inh 58 (no result: PRMT1 inh, HCV core dimer, APOBEC3G inh, A3A deaminase) | NS3 hel confirm 78 | FID counter trip 107
Cn1c(=S)[nH]c2sc3c(c2c1=O)CCC(C(C)(C)C)C3 (stereo not drawn)	NS3 helicase inh 43 | NS3 hel confirm inactive | FID counter trip inactive
O=Cc1ccc(-c2cccs2)s1	none (no result: HCV core dimer, NS3 helicase inh, APOBEC3G inh, A3A deaminase)
Cc1ccc(CCC(=O)Nc2ccccc2C(=O)O)o1	none
CCc1nnc(NS(=O)(=O)c2ccc(NC(=S)NC(=O)c3ccc(Br)cc3)cc2)s1	NS3 helicase inh 58 | NS3 hel confirm 49 | FID counter trip inactive
CCOC(=O)c1sc(N2C(=O)C(O)=C(C(=O)c3ccco3)C2c2ccc([N+](=O)[O-])cc2)nc1C (stereo not drawn)	NS3 helicase inh 37 | NS3 hel confirm 106 | FID counter trip inactive
O=C(NC1CC1)c1cc(-c2ccco2)nc2ccccc12	NS3 helicase inh 41 (no result: PRMT1 inh, HCV core dimer, APOBEC3G inh, A3A deaminase) | NS3 hel confirm inactive | FID counter trip inactive
COc1ccc2c3c(cccc13)OC2=O	none
Cc1cc2cc(CNC(=O)c3cc4ccccc4o3)ccc2n1C	none (no result: PRMT1 inh, ABHD5-PLIN5 inh)
